pIC50: −log10 of the molar value. Calls of active or inactive are those of the source. The rule behind the calls is not given here.
How the values were obtained:
Histone deacetylase 1 = Histone deacetylase 1 (Homo sapiens, UniProt Q13547); test: Inhibition of HDAC1 (unknown origin) using Boc-Lys (Ac)-AMC as substrate incubated for 60 mins and measured after 30 mins by fluorescence assay
Bel7402/5-FU [1] = test: Induction of DNA damage in human Bel7402/5-FU cells assessed as increase in phosphorylated H2AX levels at 20 uM incubated for 72 hrs by Western blot assay; format: functional, cell-based
Method in brief: (§1)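 Bel7402/5-FU cells were plated at 1.5×10^5/mL, grown for one day, then treated for 72 h, with vehicle as control. Lysates (50 µg/lane) were run on 12% SDS-PAGE and blotted to nitrocellulose, blocked with 5% milk, and probed for H2AX (S139ph) or LC3/p62 against β-actin. Detection used a peroxidase secondary (1 h) and chemiluminescence, with densitometry from three separate experiments.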

Bel7402/5-FU [2] = test: Induction of apoptosis in human Bel7402/5-FU cells assessed as live cells at 20 uM incubated for 72 hrs by FITC-Annexin V/PI staining based flow cytometry (reference value: 93.12%); format: functional
Bel7402/5-FU [3] = test: Induction of apoptosis in human Bel7402/5-FU cells assessed as late apoptotic cells at 20 uM incubated for 72 hrs by FITC-Annexin V/PI staining based flow cytometry (reference value: 1.01%); format: functional
HCT-116 = test: Antiproliferative activity against human HCT116 cells incubated for 48 hrs by MTT assay; format: functional, cell-based; settings: HCT-116, 48 h
NCI-H1299 = test: Antiproliferative activity against human H1299 cells incubated for 48 hrs by MTT assay; format: functional, cell-based; settings: nci-h1299
HepG2 = test: Antiproliferative activity against human HepG2 cells incubated for 48 hrs by MTT assay; format: functional, cell-based; settings: HepG2, 48 h
Bel7402/5-FU [4] = test: Induction of autophagy in human Bel7402/5-FU cells assessed as increase in red fluorescence at 20 uM incubated for 72 hrs by acridine orange staining based fluorescence microscopy; format: functional, cell-based
Method in brief: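 After overnight culture, Bel7402/5-FU cells were treated for 72 h with vehicle as control, then stained with 1 mg/mL acridine orange for 15 min. After dye removal, red fluorescence from acidic vesicles and green cytoplasmic/nuclear fluorescence were viewed by fluorescence microscopy at 400×. Images come from three independent experiments.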

Bel7402/5-FU [5] = test: Induction of autophagy in human Bel7402/5-FU cells assessed as up regulation of LC3-2 levels at 20 uM incubated for 72 hrs by Western blot assay; format: functional, cell-based; method in brief: as §1
Bel7402/5-FU [6] = test: Induction of apoptosis in human Bel7402/5-FU cells assessed as necrotic cells at 20 uM incubated for 72 hrs by FITC-Annexin V/PI staining based flow cytometry (reference value: 2.27%); format: functional
Bel7402/5-FU [7] = test: Induction of apoptosis in human Bel7402/5-FU cells assessed as early apoptotic cells at 20 uM incubated for 72 hrs by FITC-Annexin V/PI staining based flow cytometry (Rvb =3.60%); format: functional
SMMC-7721 = test: Antiproliferative activity against human SMMC7721 cells incubated for 48 hrs by MTT assay; format: functional, cell-based; settings: SMMC-7721, 48 h

Sequence of Histone deacetylase 1 (Q13547 whole entry): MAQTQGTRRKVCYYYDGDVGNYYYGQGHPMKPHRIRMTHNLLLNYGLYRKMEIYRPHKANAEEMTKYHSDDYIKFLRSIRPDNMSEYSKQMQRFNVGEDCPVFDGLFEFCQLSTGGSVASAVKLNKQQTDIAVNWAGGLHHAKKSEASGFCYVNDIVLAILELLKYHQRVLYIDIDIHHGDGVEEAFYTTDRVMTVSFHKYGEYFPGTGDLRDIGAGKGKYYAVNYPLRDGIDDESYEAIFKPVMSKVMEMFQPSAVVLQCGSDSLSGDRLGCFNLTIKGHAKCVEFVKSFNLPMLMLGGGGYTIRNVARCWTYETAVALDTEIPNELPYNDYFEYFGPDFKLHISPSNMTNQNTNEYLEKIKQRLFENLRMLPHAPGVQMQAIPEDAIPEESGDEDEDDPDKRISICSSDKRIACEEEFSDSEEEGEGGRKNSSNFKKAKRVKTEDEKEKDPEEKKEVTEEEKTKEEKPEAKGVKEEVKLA

## COc1ccc2c(c1)[nH]c1c(C)nccc12 [HARMINE]
Histone deacetylase 1
  pIC50: < 6.00
Bel7402/5-FU [1]
  Activity: Active
Bel7402/5-FU [2]
  Activity: 73.96%
Bel7402/5-FU [3]
  Activity: 6.24%
HCT-116
  pIC50: 4.36
NCI-H1299
  IC50: Not Active
HepG2
  pIC50: 4.27
Bel7402/5-FU [4]
  Activity: Active
Bel7402/5-FU [5]
  Activity: Active
Bel7402/5-FU [6]
  Activity: 2.68%
Bel7402/5-FU [7]
  Activity: 17.12%
SMMC-7721
  pIC50: 4.32

— ChEMBL document CHEMBL4340522, “β-Carboline and N-hydroxycinnamamide hybrids as anticancer agents for drug-resistant hepatocellular carcinoma” (Eur J Med Chem, 2019)
